This passage reports Cmax, Activity and IC50 results from ChEMBL document CHEMBL4382192, “Discovery of a potent dual ALK and EGFR T790M inhibitor” (Eur J Med Chem, 2017).

Data set [1] can be described thus: Cmax in mouse at 10 mg/kg, po. Type of data set: ADME, organism-based. On the set-up: dose 10 mg/kg, route oral. The following applies: in vivo.
Data set [2] has as its system Tyrosine-protein kinase ABL1 (Homo sapiens), P00519 [F317L]. Description: Binding affinity to human non-phosphorylated ABL1 F317L mutant (S229 to K512 residues) expressed in mammalian expression system assessed as residual binding level at 1 uM by Kinomescan method relative to control. The procedure, abridged: (§1)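 Kinome-wide selectivity panel run by the KINOMEscan method, with the test compound at a single concentration of 1 μM. Wild-type and mutant kinases were profiled in the same screen.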

Data set [3] concerns the target Mitotic checkpoint serine/threonine-protein kinase BUB1 (Homo sapiens) (UniProt O43683). Put plainly: Binding affinity to wild-type human partial length BUB1 (Q724 to K1085 residues) expressed in mammalian expression system assessed as residual binding level at 1 uM by Kinomescan method relative to control.
Data set [4] deals with Dual specificity protein kinase CLK1 (Homo sapiens) (UniProt P49759). Description: Binding affinity to wild-type human full length CLK1 (M1 to I484 residues) expressed in bacterial expression system assessed as residual binding level at 1 uM by Kinomescan method relative to control.
Data set [5] addresses Casein kinase I isoform gamma-2 (Homo sapiens) (UniProt P78368). Description: Binding affinity to wild-type human full length CSNK1G2 (M1 to K415 residues) expressed in bacterial expression system assessed as residual binding level at 1 uM by Kinomescan method relative to control.
Data set [6] has as its target Dual specificity tyrosine-phosphorylation-regulated kinase 1B (Homo sapiens) (UniProt Q9Y463). Put plainly: Binding affinity to wild-type human full length DYRK1B (M1 to S629 residues) expressed in bacterial expression system assessed as residual binding level at 1 uM by Kinomescan method relative to control.
In data set [7] the target is Epidermal growth factor receptor (Homo sapiens) (UniProt P00533). Put plainly: Binding affinity to wild-type human partial length EGFR (R669 to V1011 residues) expressed in bacterial expression system assessed as residual binding level at 1 uM by Kinomescan method relative to control.
Data set [8] has as its target Receptor tyrosine-protein kinase erbB-4 (Homo sapiens, UniProt Q15303). Put plainly: Binding affinity to wild-type human partial length ERBB4 (L690 to K994 residues) expressed in bacterial expression system assessed as residual binding level at 1 uM by Kinomescan method relative to control.
The subject of data set [9] is Fibroblast growth factor receptor 3 (Homo sapiens), P22607 [G697C]. Put plainly: Binding affinity to human partial length FGFR3 G697C mutant (R442 to S771 residues) expressed in bacterial expression system assessed as residual binding level at 1 uM by Kinomescan method relative to control. In a few lines:
as §1

Data set [10] relates to Receptor-type tyrosine-protein kinase FLT3 (Homo sapiens), P36888 [UNDEFINED MUTATION]. Put plainly: Binding affinity to human partial length FLT3 ITD/D835V double mutant expressed in bacterial expression system assessed as residual binding level at 1 uM by Kinomescan method relative to control. In a few lines: as §1
Data set [11] has as its target Homeodomain-interacting protein kinase 3 (Homo sapiens) (UniProt Q9H422). Put plainly: Binding affinity to wild-type human partial length HIPK3 (M153 to N562 residues) expressed in mammalian expression system assessed as residual binding level at 1 uM by Kinomescan method relative to control.
Data set [12] has as its target Inhibitor of nuclear factor kappa-B kinase subunit epsilon (Homo sapiens) (UniProt Q14164). Description: Binding affinity to wild-type human full length IKK-epsilon (M1 to V716 residues) expressed in mammalian expression system assessed as residual binding level at 1 uM by Kinomescan method relative to control. In a few lines: (§2)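 Single-point kinome-wide KINOMEscan binding panel, test compound at 1 μM, run by the provider's standard protocol.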

Data set [13] deals with Tyrosine-protein kinase JAK1 (Homo sapiens) (UniProt P23458). Put plainly: Binding affinity to wild-type human partial length JAK1 JH2 pseudokinase domain (R537 to D855 residues) expressed in mammalian expression system assessed as residual binding level at 1 uM by Kinomescan method relative to control.
For data set [14], the system named is Mast/stem cell growth factor receptor Kit (Homo sapiens), P10721 [A829P]. Description: Binding affinity to human partial length KIT A829P mutant (I571 to D952 residues) expressed in mammalian expression system assessed as residual binding level at 1 uM by Kinomescan method relative to control. The procedure, abridged: as §1
Data set [15] deals with Mast/stem cell growth factor receptor Kit (Homo sapiens), P10721 [L576P]. Description: Binding affinity to human partial length KIT L576P mutant (Y545 to D952 residues) expressed in bacterial expression system assessed as residual binding level at 1 uM by Kinomescan method relative to control. The procedure, abridged:
as §1

For data set [16], the system named is Hepatocyte growth factor receptor (Homo sapiens), P08581 [M1250T]. Description: Binding affinity to human partial length MET M1250T mutant (D1010 to S1367 residues) expressed in bacterial expression system assessed as residual binding level at 1 uM by Kinomescan method relative to control. The procedure, abridged: as §1
Data set [17] deals with Phosphatidylinositol 5-phosphate 4-kinase type-2 beta (Homo sapiens) (UniProt P78356). Put plainly: Binding affinity to wild-type human full length PIP5K2B (M1 to T416 residues) expressed in bacterial expression system assessed as residual binding level at 1 uM by Kinomescan method relative to control. In a few lines: as §2
Data set [18] deals with cAMP-dependent protein kinase catalytic subunit alpha (Homo sapiens) (UniProt P17612). Description: Binding affinity to wild-type human partial length PKAC-alpha (G10 to F351 residues) expressed in bacterial expression system assessed as residual binding level at 1 uM by Kinomescan method relative to control.
Data set [19] concerns the target Protein kinase C theta type (Homo sapiens) (UniProt Q04759). Description: Binding affinity to wild-type human partial length PRKCQ (L350 to S706 residues) expressed in bacterial expression system assessed as residual binding level at 1 uM by Kinomescan method relative to control.
Data set [20] has as its system Proto-oncogene tyrosine-protein kinase receptor Ret (Homo sapiens), P07949 [V804L]. Put plainly: Binding affinity to human partial length RET V804L mutant (E713 to D1014 residues) expressed in bacterial expression system assessed as residual binding level at 1 uM by Kinomescan method relative to control. In a few lines:
as §1

In data set [21] the target is Non-receptor tyrosine-protein kinase TNK1 (Homo sapiens) (UniProt Q13470). Put plainly: Binding affinity to wild-type human full length TNK1 (M1 to P661 residues) expressed in bacterial expression system assessed as residual binding level at 1 uM by Kinomescan method relative to control.
Data set [22] addresses Wee1-like protein kinase (Homo sapiens) (UniProt P30291). Put plainly: Binding affinity to wild-type human partial length WEE1 (M291 to K575 residues) expressed in bacterial expression system assessed as residual binding level at 1 uM by Kinomescan method relative to control.
Data set [23] concerns the target Receptor tyrosine-protein kinase erbB-2 (Homo sapiens, UniProt P04626). Description: Inhibition of recombinant His-tagged human ErbB2 cytoplasmic domain expressed in baculovirus expression system by Z-LYTE assay.
The next data set has as its target CYP2C9 (Homo sapiens, UniProt P11712). Description: Residual activity of CYP2C9 in human liver microsomes at 10 uM using tolbutamide 4-hydroxylase as substrate preincubated for 5 mins followed by NADPH addition measured after 15 mins by LC/MS/MS analysis relative to control. The following applies: probe tolbutamide (4-hydroxylation).

Sequence of Receptor tyrosine-protein kinase erbB-4 (Q15303 whole entry, the tested form may be a part): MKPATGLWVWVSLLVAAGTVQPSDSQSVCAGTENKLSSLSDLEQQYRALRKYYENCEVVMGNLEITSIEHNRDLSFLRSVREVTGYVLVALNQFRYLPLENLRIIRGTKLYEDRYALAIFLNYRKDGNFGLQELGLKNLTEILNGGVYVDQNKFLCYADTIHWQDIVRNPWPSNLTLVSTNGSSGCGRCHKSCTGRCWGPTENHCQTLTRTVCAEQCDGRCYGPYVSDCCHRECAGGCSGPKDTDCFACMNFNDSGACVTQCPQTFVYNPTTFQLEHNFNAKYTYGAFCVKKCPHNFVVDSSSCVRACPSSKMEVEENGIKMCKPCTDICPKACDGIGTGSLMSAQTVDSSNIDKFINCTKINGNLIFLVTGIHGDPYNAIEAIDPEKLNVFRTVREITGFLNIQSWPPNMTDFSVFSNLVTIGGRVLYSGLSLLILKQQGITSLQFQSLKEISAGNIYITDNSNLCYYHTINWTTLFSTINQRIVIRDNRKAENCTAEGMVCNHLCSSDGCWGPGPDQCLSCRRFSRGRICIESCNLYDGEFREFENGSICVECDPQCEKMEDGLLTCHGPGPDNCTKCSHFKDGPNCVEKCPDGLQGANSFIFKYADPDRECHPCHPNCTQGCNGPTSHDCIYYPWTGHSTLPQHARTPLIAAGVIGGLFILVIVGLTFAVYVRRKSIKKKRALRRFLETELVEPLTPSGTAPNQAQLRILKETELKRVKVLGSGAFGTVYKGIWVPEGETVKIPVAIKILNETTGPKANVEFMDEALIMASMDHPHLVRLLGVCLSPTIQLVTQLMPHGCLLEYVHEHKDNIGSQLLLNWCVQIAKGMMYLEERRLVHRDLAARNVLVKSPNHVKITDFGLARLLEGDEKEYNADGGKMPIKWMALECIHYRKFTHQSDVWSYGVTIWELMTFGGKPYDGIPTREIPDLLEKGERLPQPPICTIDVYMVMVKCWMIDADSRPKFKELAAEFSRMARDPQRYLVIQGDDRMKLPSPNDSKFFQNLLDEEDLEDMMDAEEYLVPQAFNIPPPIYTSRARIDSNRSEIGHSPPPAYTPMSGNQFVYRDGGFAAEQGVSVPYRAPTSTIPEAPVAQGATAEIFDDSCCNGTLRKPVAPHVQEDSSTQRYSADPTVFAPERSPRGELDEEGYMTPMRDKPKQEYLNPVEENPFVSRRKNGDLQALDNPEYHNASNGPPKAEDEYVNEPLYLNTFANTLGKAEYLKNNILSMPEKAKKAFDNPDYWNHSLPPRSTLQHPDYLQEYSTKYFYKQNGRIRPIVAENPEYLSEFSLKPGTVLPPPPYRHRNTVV
Sequence of Mitotic checkpoint serine/threonine-protein kinase BUB1 (Homo sapiens) (O43683 whole entry, looked up, the tested form may be a part): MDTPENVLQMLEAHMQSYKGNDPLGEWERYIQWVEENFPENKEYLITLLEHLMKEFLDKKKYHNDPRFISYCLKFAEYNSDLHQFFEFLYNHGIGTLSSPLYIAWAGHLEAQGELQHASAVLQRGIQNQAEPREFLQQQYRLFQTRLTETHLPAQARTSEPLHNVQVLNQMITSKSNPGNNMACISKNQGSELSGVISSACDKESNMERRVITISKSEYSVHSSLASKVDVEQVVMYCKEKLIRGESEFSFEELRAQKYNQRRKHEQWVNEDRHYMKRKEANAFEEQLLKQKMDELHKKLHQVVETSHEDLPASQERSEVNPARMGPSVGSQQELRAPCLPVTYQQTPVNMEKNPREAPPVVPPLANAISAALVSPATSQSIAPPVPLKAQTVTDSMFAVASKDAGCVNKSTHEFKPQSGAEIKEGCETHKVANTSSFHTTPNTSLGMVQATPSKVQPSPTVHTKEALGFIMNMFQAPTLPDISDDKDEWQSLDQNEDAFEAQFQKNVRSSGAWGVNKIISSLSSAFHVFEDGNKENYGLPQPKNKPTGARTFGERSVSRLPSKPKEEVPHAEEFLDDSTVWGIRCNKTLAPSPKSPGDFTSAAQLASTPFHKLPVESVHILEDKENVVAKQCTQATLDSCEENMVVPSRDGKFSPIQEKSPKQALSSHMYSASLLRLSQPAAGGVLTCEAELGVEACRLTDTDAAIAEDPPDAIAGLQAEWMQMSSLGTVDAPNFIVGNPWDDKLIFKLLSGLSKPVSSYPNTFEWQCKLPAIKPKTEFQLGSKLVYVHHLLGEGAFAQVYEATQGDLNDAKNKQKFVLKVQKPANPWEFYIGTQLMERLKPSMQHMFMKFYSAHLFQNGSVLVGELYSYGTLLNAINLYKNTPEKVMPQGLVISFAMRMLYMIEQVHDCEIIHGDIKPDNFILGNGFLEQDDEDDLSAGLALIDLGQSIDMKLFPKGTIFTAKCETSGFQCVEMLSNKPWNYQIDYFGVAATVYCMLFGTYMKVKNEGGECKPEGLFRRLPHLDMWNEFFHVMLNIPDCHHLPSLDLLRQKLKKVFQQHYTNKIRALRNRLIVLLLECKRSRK
Sequence of Homeodomain-interacting protein kinase 3 (Homo sapiens) (Q9H422 whole entry, looked up, the tested form may be a part): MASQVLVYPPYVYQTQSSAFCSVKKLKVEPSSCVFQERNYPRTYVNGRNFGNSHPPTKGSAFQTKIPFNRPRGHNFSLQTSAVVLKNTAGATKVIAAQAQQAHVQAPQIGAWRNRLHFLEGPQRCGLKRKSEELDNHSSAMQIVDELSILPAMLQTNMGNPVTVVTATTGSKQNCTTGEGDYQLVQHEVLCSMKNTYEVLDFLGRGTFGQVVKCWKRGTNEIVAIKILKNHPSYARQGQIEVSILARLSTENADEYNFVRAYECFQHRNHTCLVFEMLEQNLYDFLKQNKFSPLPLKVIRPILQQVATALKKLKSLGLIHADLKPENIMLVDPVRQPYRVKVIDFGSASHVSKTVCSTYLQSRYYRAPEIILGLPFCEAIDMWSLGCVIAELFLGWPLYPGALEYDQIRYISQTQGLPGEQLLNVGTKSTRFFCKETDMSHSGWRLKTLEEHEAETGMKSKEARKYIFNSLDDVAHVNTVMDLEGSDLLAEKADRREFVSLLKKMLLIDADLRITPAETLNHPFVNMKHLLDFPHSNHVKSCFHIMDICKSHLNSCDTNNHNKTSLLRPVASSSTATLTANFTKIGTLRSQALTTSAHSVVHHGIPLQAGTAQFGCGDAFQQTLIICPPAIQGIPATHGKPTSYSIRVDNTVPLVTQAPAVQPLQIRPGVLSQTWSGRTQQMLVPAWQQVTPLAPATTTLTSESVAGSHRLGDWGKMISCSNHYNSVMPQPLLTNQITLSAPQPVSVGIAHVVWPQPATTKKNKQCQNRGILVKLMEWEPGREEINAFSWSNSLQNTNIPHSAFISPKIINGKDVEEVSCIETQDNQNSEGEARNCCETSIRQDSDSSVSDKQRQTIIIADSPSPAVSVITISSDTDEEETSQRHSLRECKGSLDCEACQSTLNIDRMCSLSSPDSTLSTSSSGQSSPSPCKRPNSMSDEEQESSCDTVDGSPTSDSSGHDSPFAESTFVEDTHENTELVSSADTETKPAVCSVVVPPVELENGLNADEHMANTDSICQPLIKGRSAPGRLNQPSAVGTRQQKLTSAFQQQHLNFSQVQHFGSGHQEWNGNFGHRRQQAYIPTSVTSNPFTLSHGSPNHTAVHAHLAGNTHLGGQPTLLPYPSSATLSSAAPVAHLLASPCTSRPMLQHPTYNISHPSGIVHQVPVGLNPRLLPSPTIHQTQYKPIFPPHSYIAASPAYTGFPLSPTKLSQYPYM
Sequence of Proto-oncogene tyrosine-protein kinase receptor Ret (Homo sapiens), P07949 [V804L] (P07949 whole entry V804L, the tested form may be a part): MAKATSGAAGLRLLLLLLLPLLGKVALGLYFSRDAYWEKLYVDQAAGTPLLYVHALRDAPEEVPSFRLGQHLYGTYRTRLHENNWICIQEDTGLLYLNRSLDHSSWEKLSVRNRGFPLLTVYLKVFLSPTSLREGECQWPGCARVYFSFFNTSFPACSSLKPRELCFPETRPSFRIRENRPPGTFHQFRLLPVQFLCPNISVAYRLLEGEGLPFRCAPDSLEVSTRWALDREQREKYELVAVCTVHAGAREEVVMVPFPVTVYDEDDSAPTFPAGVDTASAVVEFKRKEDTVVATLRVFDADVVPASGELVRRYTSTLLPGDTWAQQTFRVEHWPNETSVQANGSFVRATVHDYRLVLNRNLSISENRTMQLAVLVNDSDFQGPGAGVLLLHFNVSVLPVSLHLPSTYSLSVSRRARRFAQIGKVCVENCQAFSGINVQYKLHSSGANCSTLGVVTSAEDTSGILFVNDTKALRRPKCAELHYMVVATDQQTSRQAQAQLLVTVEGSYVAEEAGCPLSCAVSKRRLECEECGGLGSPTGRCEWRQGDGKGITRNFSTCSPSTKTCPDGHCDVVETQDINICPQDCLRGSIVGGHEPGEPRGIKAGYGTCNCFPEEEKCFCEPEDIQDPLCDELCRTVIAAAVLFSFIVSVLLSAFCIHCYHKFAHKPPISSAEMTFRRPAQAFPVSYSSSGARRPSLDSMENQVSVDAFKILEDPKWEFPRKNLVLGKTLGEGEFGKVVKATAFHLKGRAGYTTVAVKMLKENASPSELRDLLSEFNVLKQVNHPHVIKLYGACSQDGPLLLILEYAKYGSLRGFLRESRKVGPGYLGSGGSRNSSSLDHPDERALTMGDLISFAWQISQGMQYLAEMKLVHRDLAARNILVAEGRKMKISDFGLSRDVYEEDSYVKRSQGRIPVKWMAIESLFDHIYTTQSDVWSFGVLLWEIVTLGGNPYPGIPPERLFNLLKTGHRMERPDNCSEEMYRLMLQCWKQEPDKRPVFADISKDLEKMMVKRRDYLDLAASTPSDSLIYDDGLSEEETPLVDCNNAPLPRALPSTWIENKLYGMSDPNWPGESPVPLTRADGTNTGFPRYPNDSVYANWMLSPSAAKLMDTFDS

`C=CC(=O)Nc1cc(Nc2ncc(Cl)c(Nc3ccccc3S(=O)(=O)C(C)C)n2)c(OC)cc1N(C)CCN(C)C` registered a Cmax in [1] of 520 ng/mL. Moreover, the Activity in data set [2] came out at 0.8%; in data set [3], 87%; in data set [4] it was 6.9%; in data set [5] it was 74%; in data set [6], 48%; in data set [7], 0%. Besides, the Activity in data set [8] worked out at 0%; in data set [9], 15%; in [10], 12%; in [11], 87%; in [12], 21%; in [13], 63%. The Activity came out at 45% in [14]; 9.1% in data set [15]; 14% in data set [16]; 55% in [17]; 100% in [18]; 48% in data set [19]. The Activity in [20] amounted to 14%; in data set [21] it was 3.3%; in data set [22] it was 94%. Besides, the IC50 in [23] came out at 37 nM. At CYP2C9, this molecule displayed an Activity at […], 10 µM of 83%.
